Molecules are shown by their SMILES.

One assay has as its system SF-295. Kind of assay: Antiproliferative activity against human SF-295 cells assessed as cell growth inhibition at 10 uM incubated for 48 hrs by SRB assay relative to control. In kind it is functional. The note with it: read-out: GI. The method, boiled down: (§1)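 Cells plated in 96-well plates at […] cells/well and preincubated 24 h at 37 °C, 5% CO2. Time-zero plates were TCA-fixed. Compound was diluted in medium with 50 µg/mL gentamicin and cells exposed for 48 h. Adherent cells fixed with 10% final TCA; suspension cells with 16% final TCA. Plates stained with 0.4% SRB in 1% acetic acid, dye solubilized in 10 mM Trizma, absorbance read at 515 nm. Percent growth calculated against time-zero and control.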
Take `Cc1nc2c(cnn2-c2ccccc2)c(=O)n1-c1ccc(NC(=O)c2ccc(Cl)cc2)cc1`: the inhibition of growth at 10 µM stood at 45.9%.

For another assay, the system named is A549. Kind of assay: Antiproliferative activity against human A549 cells assessed as cell growth inhibition at 10 uM incubated for 48 hrs by SRB assay relative to control. The settings on record: read-out: GI. In kind it is functional.
In the case of `Cc1nc2c(cnn2-c2ccccc2)c(=O)n1-c1ccc(NC(=O)c2ccc(Cl)cc2)cc1`, the inhibition of growth at 10 µM came to 26.1%.

The next assay has as its system SK-MEL-28. As to the kind of experiment: Antiproliferative activity against human SK-MEL-28 cells assessed as cell growth inhibition at 10 uM incubated for 48 hrs by SRB assay relative to control. Format: functional. The note with it: read-out: GI. The method, boiled down: as §1
As to `Cc1nc2c(cnn2-c2ccccc2)c(=O)n1-c1ccc(NC(=O)c2ccc(Cl)cc2)cc1`, the inhibition of growth at 10 µM is 17.1%.

For a further assay, the system named is MDA-MB-468. Kind of assay: Antiproliferative activity against human MDA-MB-468 cells assessed as cell growth inhibition at 10 uM incubated for 48 hrs by SRB assay relative to control. The settings on record: read-out: GI. In kind it is functional.
For the molecule `Cc1nc2c(cnn2-c2ccccc2)c(=O)n1-c1ccc(NC(=O)c2ccc(Cl)cc2)cc1`, the inhibition of growth at 10 µM was 84.3%.

A further assay deals with CAKI-1. As to the kind of experiment: Antiproliferative activity against human CAKI-1 cells assessed as cell growth inhibition at 10 uM incubated for 48 hrs by SRB assay relative to control. In kind it is functional. The settings on record: read-out: GI.
For the molecule `Cc1nc2c(cnn2-c2ccccc2)c(=O)n1-c1ccc(NC(=O)c2ccc(Cl)cc2)cc1`, the inhibition of growth at 10 µM stood at 29.7%.

A further assay relates to BT-549. As to the kind of experiment: Antiproliferative activity against human BT-549 cells assessed as cell growth inhibition at 10 uM incubated for 48 hrs by SRB assay relative to control. In kind it is functional. The settings on record: read-out: GI.
For `Cc1nc2c(cnn2-c2ccccc2)c(=O)n1-c1ccc(NC(=O)c2ccc(Cl)cc2)cc1`, the inhibition of growth at 10 µM turned out to be 36%.

The next assay concerns ACHN. Kind of assay: Antiproliferative activity against human ACHN cells assessed as cell growth inhibition at 10 uM incubated for 48 hrs by SRB assay relative to control. Format: functional. The settings on record: read-out: GI.
For the molecule `Cc1nc2c(cnn2-c2ccccc2)c(=O)n1-c1ccc(NC(=O)c2ccc(Cl)cc2)cc1`, the inhibition of growth at 10 µM came to 32.6%.

Another assay has as its system IGROV-1. Kind of assay: Antiproliferative activity against human IGROV-1 cells assessed as cell growth inhibition at 10 uM incubated for 48 hrs by SRB assay relative to control. Format: functional. The settings on record: read-out: GI.
`Cc1nc2c(cnn2-c2ccccc2)c(=O)n1-c1ccc(NC(=O)c2ccc(Cl)cc2)cc1`: the inhibition of growth at 10 µM was determined as 21.3%.

A further assay concerns SK-MEL-2. Kind of assay: Antiproliferative activity against human SK-MEL-2 cells assessed as cell growth inhibition at 10 uM incubated for 48 hrs by SRB assay relative to control. In kind it is functional. The note with it: read-out: GI. Put shortly:
as §1
Consider `Cc1nc2c(cnn2-c2ccccc2)c(=O)n1-c1ccc(NC(=O)c2ccc(Cl)cc2)cc1`, for which the inhibition of growth at 10 µM came out at 26.1%.

Another assay relates to Malme-3M. Kind of assay: Antiproliferative activity against human Malme-3M cells assessed as cell growth inhibition at 10 uM incubated for 48 hrs by SRB assay relative to control. Format: functional. The note with it: read-out: GI.
As to `Cc1nc2c(cnn2-c2ccccc2)c(=O)n1-c1ccc(NC(=O)c2ccc(Cl)cc2)cc1`, the inhibition of growth at 10 µM came to 33.3%.

The test system of another assay is U-251. As to the kind of experiment: Antiproliferative activity against human U-251 cells assessed as cell growth inhibition at 10 uM incubated for 48 hrs by SRB assay relative to control. The note with it: read-out: GI. In kind it is functional. Put shortly: (§2)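 Cells pre-incubated 24 h at 37°C, 5% CO2, then exposed to compound (DMSO stock diluted in medium with 50 µg/mL gentamicin) for 48 h. Adherent cells fixed with cold TCA (final 10%, 60 min, 4°C); suspension cells fixed with 16% TCA final. Stained with 0.4% SRB in 1% acetic acid for 10 min, dye solubilized in 10 mM Trizma base, absorbance read at 515 nm. Growth calculated against time-zero and untreated control plates.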
`Cc1nc2c(cnn2-c2ccccc2)c(=O)n1-c1ccc(NC(=O)c2ccc(Cl)cc2)cc1`: the inhibition of growth at 10 µM is under 15%.

A further assay relates to Hs-578T. As to the kind of experiment: Antiproliferative activity against human Hs-578T cells assessed as cell growth inhibition at 10 uM incubated for 48 hrs by SRB assay relative to control. In kind it is functional. The note with it: read-out: GI. Put shortly: as §1
Consider `Cc1nc2c(cnn2-c2ccccc2)c(=O)n1-c1ccc(NC(=O)c2ccc(Cl)cc2)cc1`, for which the inhibition of growth at 10 µM was found to be 20.1%.

The next assay deals with RXF 393. As to the kind of experiment: Antiproliferative activity against human RXF 393 cells assessed as cell growth inhibition at 10 uM incubated for 48 hrs by SRB assay relative to control. The note with it: read-out: GI. In kind it is functional. The method, boiled down:
as §1
Consider `Cc1nc2c(cnn2-c2ccccc2)c(=O)n1-c1ccc(NC(=O)c2ccc(Cl)cc2)cc1`, for which the inhibition of growth at 10 µM is under 15%.

A further assay deals with OVCAR-3. Kind of assay: Antiproliferative activity against human OVCAR-3 cells assessed as cell growth inhibition at 10 uM incubated for 48 hrs by SRB assay relative to control. Format: functional. The note with it: read-out: GI. Put shortly: as §1
On to `Cc1nc2c(cnn2-c2ccccc2)c(=O)n1-c1ccc(NC(=O)c2ccc(Cl)cc2)cc1`, for which the inhibition of growth at 10 µM turned out to be 17.4%.

For a further assay, the system named is SN12C. As to the kind of experiment: Antiproliferative activity against human SN12C cells assessed as cell growth inhibition at 10 uM incubated for 48 hrs by SRB assay relative to control. The settings on record: read-out: GI. Format: functional.
As for `Cc1nc2c(cnn2-c2ccccc2)c(=O)n1-c1ccc(NC(=O)c2ccc(Cl)cc2)cc1`, the inhibition of growth at 10 µM is 17%.

A further assay has as its system SK-OV-3. As to the kind of experiment: Antiproliferative activity against human SK-OV-3 cells assessed as cell growth inhibition at 10 uM incubated for 48 hrs by SRB assay relative to control. Format: functional. The settings on record: read-out: GI. Put shortly:
as §1
Take `Cc1nc2c(cnn2-c2ccccc2)c(=O)n1-c1ccc(NC(=O)c2ccc(Cl)cc2)cc1`: the inhibition of growth at 10 µM was under 15%.

In another assay the test system is UACC-257. Kind of assay: Antiproliferative activity against human UACC-257 cells assessed as cell growth inhibition at 10 uM incubated for 48 hrs by SRB assay relative to control. In kind it is functional. The note with it: read-out: GI. Put shortly: as §2
Consider `Cc1nc2c(cnn2-c2ccccc2)c(=O)n1-c1ccc(NC(=O)c2ccc(Cl)cc2)cc1`, for which the inhibition of growth at 10 µM is 53.9%.
